Where “and” joins values, the source holds several entries; their conditions need not be identical. Equal entries are not always repeated.
Tests used:
[1] = species on record: Canis familiaris; experiment: Maximum percent change in functional refractory period (FRP) at 10 uM on Canine ventricular muscle fibre.; set-up: species or system Canis lupus familiaris, Muscle tissue
Outline: (§1)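 Canine right ventricular papillary muscle strips were superfused at 36 ± 0.5 °C with saline gassed with 95% O2/5% CO2. Diastolic threshold was found with 2-ms stimuli at 4000 ms cycle length, then pacing at 4× threshold for 60 min equilibration. FRP was measured at 1000 ms cycle length by S1-S2 premature stimulus after every tenth S1. Conduction time came from a bipolar electrogram. Various compound concentrations were tested, one compound per strip, with vehicle controls. Percent change from control was taken at 10 µM, or the maximum change with its concentration; for N ≥ 3, mean with range.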

[2] = species on record: Canis familiaris; experiment: Maximum Percent change from control in the rate of rise of phase 0 of the action potential at 100 uM concentration on Canine Purkinje fibers.; type: Canis lupus familiaris, Purkinje fiber; settings: dog, in vitro
Outline: (§2)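 Isolated canine Purkinje fibers were superfused with physiological saline gassed with 95% O2/5% CO2 (pH 7.35–7.40) at 36 ± 0.5 °C. Paced at 1.0 Hz with 2-ms pulses at twice diastolic threshold. After up to 1 h stabilization, compounds were tested over 10^-8 to 10^-3 M, 30 min per concentration, one compound per fiber, with vehicle controls. Intracellular microelectrodes (3 M KCl) recorded Vmax and APD95; maximum percent change from control is reported with its concentration.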

[3] = species on record: Canis familiaris; experiment: Maximum percent change in conduction time (CT) at 1 uM concentration tested on Canine ventricular muscle fibre; type: functional, Canis lupus familiaris, Muscle tissue; outline: as §1
[4] = species on record: Canis familiaris; experiment: Percent change from control in the rate of rise of phase 0 of the action potential at 10 uM concentration on Canine Purkinje fibers.; value ranges from -17.0-2.0; set-up: species or system Canis lupus familiaris, Purkinje fiber; settings: dog, in vitro
[5] = species on record: Canis familiaris; experiment: Maximum Percent change from control in the rate of rise of phase 0 of the action potential at 0.1 uM concentration on Canine Purkinje fibers.; set-up: species or system Canis lupus familiaris, Purkinje fiber; outline: as §2
[6] = species on record: Canis familiaris; experiment: Maximum percent change in repolarization at 100 uM concentration on Canine Purkinje fibers.; type: functional, Canis lupus familiaris, Purkinje fiber; outline: as §2
[7] = species on record: Canis familiaris; experiment: Maximum Percent change from control in the rate of rise of phase 0 of the action potential at 10 uM concentration on Canine Purkinje fibers.; type: functional, Canis lupus familiaris, Purkinje fiber; settings: dog, in vitro; outline: as §2
[8] = species on record: Canis familiaris; experiment: Percent change from control in conduction time (CT) at 10 uM concentration tested on Canine ventricular muscle fibre.; M is minimal(<10% change in CT); type: functional; settings: Canis lupus familiaris, Muscle tissue; outline: as §1
[9] = species on record: Canis familiaris; experiment: Percent change in repolarization at 10 Purkinje fibers.; value ranges from -1-49; type: functional, Canis lupus familiaris, Purkinje fiber
Outline: (§3)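 Canine Purkinje fibers were held in oxygenated (95% O2–5% CO2) physiological saline, pH 7.35–7.40, at 36 ± 0.5 °C and paced at 1.0 Hz with 2-ms pulses at twice diastolic threshold. Intracellular microelectrodes (3 M KCl) recorded Vmax and APD95 simultaneously. After up to 1 h of stabilization, compounds were tested from 10^-8 to 10^-3 M with 30 min per concentration. One compound per fiber, with vehicle controls. For N ≥ 3, values are the mean with the range.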

[10] = species on record: Canis familiaris; experiment: Percent change from control in the functional refractory period (FRP) at 10 uM concentration on Canine ventricular muscle fibre.; set-up: species or system Canis lupus familiaris, Muscle tissue; outline: as §1
[11] = species on record: Canis familiaris; experiment: Maximum percent change in repolarization at 30 uM concentration on Canine Purkinje fibers.; type: functional, Canis lupus familiaris, Purkinje fiber; outline: as §2
[12] = species on record: Cavia porcellus; experiment: Concentration of compound ( ) which gives a 20% decrease in contractile force was tested on papillary muscle of guinea pig, activity was expressed as EC-20.; NR is not reached.; type: functional; settings: Muscle tissue
Outline: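 Contractile force measured in an isolated cardiac muscle preparation. Value is the concentration giving a 20% decrease in force of contraction. NR marks that this decrease was not reached. Values come from individual experiments; for N ≥ 3, the mean is given with the range.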

[13] = species on record: Canis familiaris; experiment: Maximum percent change in conduction time (CT) at 0.1 uM concentration tested on Canine ventricular muscle fibre; type: functional, Canis lupus familiaris, Muscle tissue; outline: as §1
[14] = species on record: Canis familiaris; experiment: The maximum change from control in the rate of rise of phase 0 of the action potential at 10 uM concentration on Canine Purkinje fibers.; set-up: species or system Canis lupus familiaris, Purkinje fiber; settings: dog; outline: as §3
[15] = species on record: Canis familiaris; experiment: Percent change from control in the rate of rise of phase 0 of the action potential at 10 uM concentration on Canine Purkinje fibers; value ranges from 8.0-4.0; set-up: species or system Canis lupus familiaris, Purkinje fiber; settings: dog
[16] = species on record: Canis familiaris; experiment: Percent change from control in conduction time (CT) at 10 uM concentration tested on Canine ventricular muscle fibre; value ranges from -12.0-2.0; type: functional, Canis lupus familiaris, Muscle tissue; outline: as §1
[17] = species on record: Canis familiaris; experiment: Maximum percent change in functional refractory period (FRP) at 100 uM on Canine ventricular muscle fibre; value ranges from 7-26; set-up: species or system Canis lupus familiaris, Muscle tissue; outline: as §1
[18] = species on record: Canis familiaris; experiment: The maximum percent change from control in the rate of rise of phase 0 of the action potential at 100 uM concentration on Canine Purkinje fibers.; set-up: species or system Canis lupus familiaris, Purkinje fiber; settings: dog, in vitro; outline: as §3
[19] = species on record: Canis familiaris; experiment: Maximum percent change in repolarization at 10 uM concentration on Canine Purkinje fibers.; type: functional, Canis lupus familiaris, Purkinje fiber; outline: as §2
[20] = species on record: Canis familiaris; experiment: Maximum percent change in conduction time (CT) at 100 uM concentration tested on Canine ventricular muscle fibre; type: functional, Canis lupus familiaris, Muscle tissue; outline: as §1
[21] = species on record: Canis familiaris; experiment: Percent change from control in the functional refractory period (FRP) at 10 uM concentration on Canine ventricular muscle fibre; value ranges from 2-17; set-up: species or system Canis lupus familiaris, Muscle tissue; outline: as §1
[22] = species on record: Canis familiaris; experiment: Percent change in repolarization at 10 Purkinje fibers.; type: functional, Canis lupus familiaris, Purkinje fiber; outline: as §3
[23] = species on record: Canis familiaris; experiment: The maximum percent change in action potential (Vmax ) at concentration observed (100 uM was tested on Canine Purkinje fibers.; set-up: species or system Canis lupus familiaris, Purkinje fiber; settings: dog; outline: as §3
[24] = species on record: Canis familiaris; experiment: Maximum Percent change from control in the rate of rise of phase 0 of the action potential at 30 uM concentration on Canine Purkinje fibers.; set-up: species or system Canis lupus familiaris, Purkinje fiber; settings: dog, in vitro; outline: as §2
[25] = species on record: Canis familiaris; experiment: Percent change from control in the rate of rise of phase 0 of the action potential at 10 uM concentration on Canine Purkinje fibers.; value ranges from -18 - -4; type: organism-based, Canis lupus familiaris, Purkinje fiber; settings: dog, in vitro
[26] = species on record: Canis familiaris; experiment: Maximum percent change in repolarization at 1 uM concentration on Canine Purkinje fibers.; type: functional, Canis lupus familiaris, Purkinje fiber; outline: as §2
[27] = species on record: Canis familiaris; experiment: Percent change from control in the functional refractory period (FRP) at 10 uM conc. on Canine ventricular muscle fibre.; value ranges from -1 - 16; set-up: species or system Canis lupus familiaris, Muscle tissue; outline: as §1
[28] = species on record: Canis familiaris; experiment: Percent change in repolarization at 10 Purkinje fibers.; value ranges from -6 -2; type: functional, Canis lupus familiaris, Purkinje fiber; outline: as §3
[29] = species on record: Canis familiaris; experiment: Maximum percent change in conduction time (CT) at 100 uM concentration tested on Canine ventricular muscle fibre; value ranges from 6-27; type: functional, Canis lupus familiaris, Muscle tissue; outline: as §1
[30] = species on record: Canis familiaris; experiment: Maximum Percent change from control in the rate of rise of phase 0 of the action potential at 1 uM concentration on Canine Purkinje fibers.; set-up: species or system Canis lupus familiaris, Purkinje fiber; outline: as §2
[31] = species on record: Canis familiaris; experiment: Maximum percent change in functional refractory period (FRP) at 100 uM on Canine ventricular muscle fibre.; value ranges from -3 - 26; set-up: species or system Canis lupus familiaris, Muscle tissue; outline: as §1

CCN(CC)CCNC(=O)c1[nH]c(C)c(C)c1C
FRP [1]: 24% | Vmax [2]: -42% | CT [3]: -5% | Vmax [4]: -6.3% | Vmax [5]: -3% | APD95 [6]: -9% | Vmax [7]: -17% | CT [8]: Minimal | APD95 [9]: 19.7% | FRP [10]: 24% | APD95 [11]: 12% | EC20 [12]: Not reached | CT [13]: 7%

CCN(CC)CCNC(=O)c1ccc(N)cc1 [PROCAINAMIDE]
Vmax [14]: 4% | Vmax [15]: -1.5% | CT [3]: 5% | APD95 [6]: 3% | CT [16]: -3% | FRP [17]: 14.3% | Vmax [18]: -10% | APD95 [19]: 1% | CT [20]: 4% | FRP [21]: 8.7% | APD95 [22]: -1%

CCN(CC)CCNC(=O)c1cccc2[nH]ccc12
Vmax [23]: -19% | Vmax [24]: -22% and -26% | APD95 [6]: -25% | Vmax [25]: -10.5% | APD95 [26]: -6% | FRP [27]: 6.3% | APD95 [28]: -3% | CT [8]: Minimal | APD95 [11]: -20% | CT [29]: 14.7% | Vmax [30]: -14% | FRP [31]: 10.7%

From ChEMBL document CHEMBL1124429, “Heterocyclic analogues of benzamide antiarrhythmic agents” (J Med Chem, 1989)
